The target in assay [1] is T1, Fatty-acid amide hydrolase 1 (Homo sapiens) (UniProt O00519).
T1 sequence (whole entry): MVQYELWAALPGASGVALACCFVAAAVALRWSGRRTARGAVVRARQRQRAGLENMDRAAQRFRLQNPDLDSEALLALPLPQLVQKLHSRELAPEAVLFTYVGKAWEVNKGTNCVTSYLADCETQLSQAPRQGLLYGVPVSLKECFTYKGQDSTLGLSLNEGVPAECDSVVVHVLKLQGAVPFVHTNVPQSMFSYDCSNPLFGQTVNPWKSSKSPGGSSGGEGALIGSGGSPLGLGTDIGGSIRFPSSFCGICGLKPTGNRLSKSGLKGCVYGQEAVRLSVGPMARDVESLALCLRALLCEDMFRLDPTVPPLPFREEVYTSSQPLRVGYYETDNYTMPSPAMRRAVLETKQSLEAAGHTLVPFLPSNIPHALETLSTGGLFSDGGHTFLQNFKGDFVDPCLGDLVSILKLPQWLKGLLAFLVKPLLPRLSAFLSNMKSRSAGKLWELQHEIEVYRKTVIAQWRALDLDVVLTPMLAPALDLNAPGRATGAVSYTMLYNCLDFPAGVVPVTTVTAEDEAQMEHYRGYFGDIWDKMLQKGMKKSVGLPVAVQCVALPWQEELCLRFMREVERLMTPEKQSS
The assay is described as follows: Inhibition of human FAAH expressed in COS7 cell membranes at 10 uM pre-incubated for 10 mins before [3H]-AEA substrate addition by liquid scintillation counting. The conditions noted are these: COS-7.

The target of assay [2] is T2, Monoglyceride lipase (Homo sapiens) (UniProt Q99685).
T2 sequence (whole entry): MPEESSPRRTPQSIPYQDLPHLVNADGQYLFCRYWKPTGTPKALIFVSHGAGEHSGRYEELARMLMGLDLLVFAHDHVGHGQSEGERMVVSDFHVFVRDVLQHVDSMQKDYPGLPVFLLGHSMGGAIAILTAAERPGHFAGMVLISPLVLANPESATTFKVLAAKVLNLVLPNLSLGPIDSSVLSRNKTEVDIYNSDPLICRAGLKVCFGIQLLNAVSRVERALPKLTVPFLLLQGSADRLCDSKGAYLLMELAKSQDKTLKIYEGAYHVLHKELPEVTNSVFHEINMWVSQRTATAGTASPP
The assay is described as follows: Inhibition of human MAGL expressed in HEK293 cells at 10 uM pre-incubated for 10 mins before 2-AG substrate addition by HPLC method. It counts as cell-based. The gist of the method: (§1)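 Lysates of hMAGL-overexpressing HEK293 cells in 50 mM Tris–HCl pH 7.4 with 1 mM EDTA. After a 10 min preincubation with inhibitor or DMSO, 2-AG was added (final 50 µM) and incubated 10 min at 37 °C. The reaction was stopped and samples centrifuged. Arachidonic acid formation and 2-AG depletion were measured by HPLC. Replicates as for the FAAH assay.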

Assay [3] concerns the target T3, Monoacylglycerol lipase ABHD6 (Homo sapiens, UniProt Q9BV23).
T3 sequence (Q9BV23 whole entry): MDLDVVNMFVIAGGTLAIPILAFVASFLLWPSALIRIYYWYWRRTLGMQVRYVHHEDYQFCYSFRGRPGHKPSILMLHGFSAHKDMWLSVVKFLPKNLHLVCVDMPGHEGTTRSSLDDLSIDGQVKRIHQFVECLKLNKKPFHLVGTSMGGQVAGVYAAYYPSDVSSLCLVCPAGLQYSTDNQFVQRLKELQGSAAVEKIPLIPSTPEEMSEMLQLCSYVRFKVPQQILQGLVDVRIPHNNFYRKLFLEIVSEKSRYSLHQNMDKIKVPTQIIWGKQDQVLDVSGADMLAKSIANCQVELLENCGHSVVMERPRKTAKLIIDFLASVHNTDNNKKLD
The assay is described as follows: Inhibition of human ABHD6 expressed in HEK293 cells assessed as reduction in glycerol production from 1-AG hydrolysis pre-incubated for 30 mins before 1-AG substrate addition and measured 90 mins post substrate addition by fluorescence method. Format: cell-based. The gist of the method: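 hABHD6-HEK293 lysates pretreated 30 min with DMSO or inhibitor, then given 1-AG (12.5 µM final). Glycerol release was followed kinetically by fluorescence (emission 590 nm). Blanks without lysate were subtracted. IC50 was taken at the 90 min time point by nonlinear fitting of dose–response curves.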

Assay [4] deals with T3, Monoacylglycerol lipase ABHD6. The assay is described as follows: Inhibition of human ABHD6 expressed in HEK293 cells at 1 uM pre-incubated for 10 mins before 2-AG substrate addition followed by rapid 40 fold compound dilution measured after 10 mins by HPLC method. It counts as cell-based.
Assay [5] shares this target. Briefly: Inhibition of human ABHD6 expressed in HEK293 cells at 1 uM pre-incubated for 10 mins before 2-AG substrate addition followed by rapid 40 fold compound dilution measured after 30 mins by HPLC method. It counts as cell-based.
Assay [6] shares this target. Briefly: Inhibition of human ABHD6 expressed in HEK293 cells at 1 uM pre-incubated for 10 mins before 2-AG substrate addition followed by rapid 40 fold compound dilution measured after 60 mins by HPLC method. It counts as cell-based.
Assay [7] shares this target. The assay is described as follows: Inhibition of human ABHD6 expressed in HEK293 cells at 1 uM pre-incubated for 10 mins before 2-AG substrate addition followed by rapid 40 fold compound dilution measured after 90 mins by HPLC method. It counts as cell-based.
The target of assay [8] is T4, Monoacylglycerol lipase ABHD6 (Homo sapiens) (UniProt Q9BV23).
T4 sequence (whole entry): T3 sequence (Q9BV23 whole entry)
Briefly: Reversible inhibition of human ABHD6 expressed in HEK293 cells at 1 uM pre-incubated for 10 mins before 2-AG substrate addition followed by rapid 40 fold compound dilution measured after 10 to 90 mins by HPLC method. It counts as cell-based.

The target of the next assay is T5, Monoglyceride lipase (Homo sapiens, UniProt Q99685).
T5 sequence (Q99685 whole entry): T2 sequence (whole entry)
Briefly: Inhibition of human MAGL expressed in HEK293 cells pre-incubated for 10 mins before 2-AG substrate addition by HPLC method. It counts as cell-based. In outline:
as §1

For assay [9], the target named is T6, Lysophosphatidylserine lipase ABHD12 (Homo sapiens) (UniProt Q8N2K0).
T6 sequence (whole entry): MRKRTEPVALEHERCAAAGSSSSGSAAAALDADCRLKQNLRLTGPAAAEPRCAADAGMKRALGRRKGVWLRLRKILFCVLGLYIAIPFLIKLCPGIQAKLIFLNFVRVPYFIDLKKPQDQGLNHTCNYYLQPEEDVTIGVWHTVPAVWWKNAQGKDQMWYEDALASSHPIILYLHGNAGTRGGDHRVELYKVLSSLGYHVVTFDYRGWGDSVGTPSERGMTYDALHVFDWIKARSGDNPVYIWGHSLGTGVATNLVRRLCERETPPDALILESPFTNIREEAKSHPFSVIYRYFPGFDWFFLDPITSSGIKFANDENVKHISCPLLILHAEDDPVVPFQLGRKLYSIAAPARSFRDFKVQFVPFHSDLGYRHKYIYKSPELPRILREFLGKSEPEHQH
Briefly: Inhibition of human ABHD12 expressed in HEK293 cells assessed as remaining enzyme activity at 1 uM pre-incubated for 10 mins before 2-AG substrate addition by HPLC method. Format: cell-based.

Assay [10] has as its target Cannabinoid receptor 1 (Rattus norvegicus) (UniProt P20272). The note with it: Cerebellum, Membrane, 1 uM.
The target of assay [11] is T7, Fatty-acid amide hydrolase 1 (Homo sapiens, UniProt O00519).
T7 sequence (O00519 whole entry): T1 sequence (whole entry)
The assay is described as follows: Inhibition of human FAAH expressed in COS7 cell membranes pre-incubated for 10 mins before [3H]-AEA substrate addition by liquid scintillation counting. Set-up: species or system COS-7. The note with it: cos-7; read-out: IC50.

Assay [12] concerns the target T4, Monoacylglycerol lipase ABHD6 (Homo sapiens). The assay is described as follows: Inhibition of human ABHD6 expressed in HEK293 cells assessed as remaining enzyme activity by measuring reduction in glycerol production from 1-AG hydrolysis at 1 uM pre-incubated for 30 mins before 1-AG substrate addition and measured 90 mins post substrate addition by fluorescence method; values are per cent of control.

Active and inactive are the calls of the source. The calls are words filed in the database; no cut-off is given here.

Chain of Cannabinoid receptor 1 (Rattus norvegicus) (P20272 whole entry): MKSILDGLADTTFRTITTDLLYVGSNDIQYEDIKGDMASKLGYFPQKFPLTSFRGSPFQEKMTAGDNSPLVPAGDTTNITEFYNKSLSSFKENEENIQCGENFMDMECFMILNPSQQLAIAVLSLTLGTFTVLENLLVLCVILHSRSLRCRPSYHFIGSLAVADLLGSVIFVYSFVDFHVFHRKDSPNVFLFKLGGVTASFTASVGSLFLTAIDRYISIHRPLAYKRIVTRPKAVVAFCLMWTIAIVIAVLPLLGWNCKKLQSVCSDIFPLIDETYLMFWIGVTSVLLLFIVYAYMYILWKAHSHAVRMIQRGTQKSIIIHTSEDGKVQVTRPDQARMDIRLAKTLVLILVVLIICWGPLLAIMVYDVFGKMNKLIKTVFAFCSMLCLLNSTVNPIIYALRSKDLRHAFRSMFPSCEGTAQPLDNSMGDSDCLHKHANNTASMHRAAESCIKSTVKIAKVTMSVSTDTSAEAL

In turn, `CN(C(=O)Oc1nsnc1N1CCOCC1)C1CCCCCCC1` yielded an inhibition in assay [1] of 18%. The inhibition result in assay [2] is “inactive”. Moreover, the pIC50 in assay [3] (hek293) amounted to 7.36. Besides, the IC50 in [4] was 91.2 nM; in assay [5], 87.1 nM; in assay [6], 87.1 nM; in assay [7] it was 93.3 nM.
With `CCCCCCCCCCC[C@@H](C[C@@H]1OC(=O)[C@H]1CCCCCC)OC(=O)[C@H](CC(C)C)NC=O`, the inhibition result in [8] was “Active”.
In assay [1], `O=c1oc(Oc2ccccc2)nn1Cc1cccc([N+](=O)[O-])c1` had an inhibition of 38%. Further, the IC50 at Monoglyceride lipase (read-out: IC50) was 3310 nM; at Monoglyceride lipase (read-out: pIC50 (converted)), 3240 nM; in [3] it was 130 nM. In assay [9], the inhibition entry was “inactive”.
The compound `Cc1c(C(=O)NN2CCCCC2)nn(-c2ccc(Cl)cc2Cl)c1-c1ccc(I)cc1` showed an inhibition in assay [10] of 38%.
As for `O=C(N1CCC(=C2c3ccc(Cl)cc3CCc3cccnc32)CC1)n1cncn1`, the IC50 in assay [11] turned out to be 7240 nM; at Monoglyceride lipase (hek293, read-out: IC50) it was 46 nM; in assay [3] (hek293), 1780 nM.
For `CCOc1nn(Cc2cccc([N+](=O)[O-])c2)c(=O)o1`, the inhibition result in [1] and in assay [9] was “inactive” each time. Moreover, the inhibition in assay [2] was 30%. In addition, the residual activity in assay [12] was 63%.
Take `COC(=O)c1cccc(Cn2nc(OC)oc2=O)c1`: the inhibition in assay [1] came out at 20%; in [2], 7%. For the same compound, the IC50 in assay [3] stood at 450 nM. In addition, the inhibition entry in assay [9] is “inactive”.

Source of the values: ChEMBL document CHEMBL3612019, “Revisiting 1,3,4-Oxadiazol-2-ones: Utilization in the Development of ABHD6 Inhibitors” (Bioorg Med Chem, 2015).
